GSIS activator: GLuc luminescence reporter in INS-1E cells, primary screen for activators of glucose-dependent secretion of insulin; activation, % at 16.6 µM; 370,000 compounds, 0.61% hits; INS-1E GLuc reporter insulin secretion, 2-3 h;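 active means lowest replicate activation of at least 40%, so every replicate reaches that level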
Env fusion inh: inhibitors of HIV-1 Env-driven cell-cell fusion, primary screen, HeLa-JRFL effector, CEM21 target cells, luciferase; AID 651610, 2012; inhibition, % at 12.3 µM; 360,000 compounds, 1.1% hits;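 active means mean replicate inhibition score of at least 50 and every replicate individually at or above 50; inconclusive means only one of the two criteria met; inactive means mean below 50 and not all replicates reaching 50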
dFosB act-1: activators of delta FosB homodimer, primary screen, biochemical, fluorescence polarization, TAMRA-CDK5 oligo, single point | purified delta FosB; percent of positive-control signal above neutral wells | activation, % at 25 µM | 340,000 compounds, 0.99% hits;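 active means mean activation above about 17%, with every replicate also reaching it, limit read from the data, passing the limit was not always enough; inconclusive means only one of the two conditions met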
CDK5 p35 inh: inhibitors of human CDK5/p35 kinase, primary screen, biochemical, single concentration | Cyclin-dependent kinase 5 (Homo sapiens) + Cyclin-dependent kinase 5 activator 1 (Homo … | 330,000 compounds, 0.01% hits | Recombinant CDK5/p35, ADP-Glo luminescence, 60 min | inhibition, % at 10 µM;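 active means highest replicate inhibition of at least 50% and at least 75% of replicates reaching 50%; inconclusive means only one of the two criteria met; inactive means both criteria failed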
Target sequence (Q00535 whole entry, looked up): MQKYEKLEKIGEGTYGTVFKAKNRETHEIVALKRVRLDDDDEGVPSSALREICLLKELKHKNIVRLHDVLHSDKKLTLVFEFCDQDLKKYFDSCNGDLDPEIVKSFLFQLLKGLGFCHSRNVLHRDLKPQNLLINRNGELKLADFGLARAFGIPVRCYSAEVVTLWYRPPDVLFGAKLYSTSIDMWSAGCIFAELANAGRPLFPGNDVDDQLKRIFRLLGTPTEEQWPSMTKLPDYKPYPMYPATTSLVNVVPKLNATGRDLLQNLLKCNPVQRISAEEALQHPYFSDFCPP
Target sequence (Q15078 whole entry, looked up): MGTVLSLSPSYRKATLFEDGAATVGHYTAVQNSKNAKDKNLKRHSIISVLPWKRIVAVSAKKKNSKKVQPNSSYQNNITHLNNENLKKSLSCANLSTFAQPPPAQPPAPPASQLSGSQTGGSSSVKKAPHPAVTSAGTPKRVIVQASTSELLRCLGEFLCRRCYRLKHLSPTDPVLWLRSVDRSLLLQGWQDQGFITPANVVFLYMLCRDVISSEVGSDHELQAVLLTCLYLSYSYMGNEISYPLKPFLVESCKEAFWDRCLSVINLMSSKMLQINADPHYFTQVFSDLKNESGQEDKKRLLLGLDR
PAX8 inh HTS: inhibitors of PAX8-driven TPO luciferase reporter, primary screen, RMG-I cells, single concentration. inhibition, % at 12.6 µM. SteadyGlo, 24 h. 360,000 compounds, 1.2% hits;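 active means mean replicate inhibition at least 60% with every replicate also reaching 60%; inconclusive means only one of the two criteria is met; inactive means mean below 60% and not all replicates reaching 60%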;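 further: luciferase light reporting Pax8 driven TPO promoter activity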
Cneo AK release: Cryptococcus neoformans cell lysis inducers, primary screen, AK release luminescence, single concentration; AID 651654, 2012; lysis activity, % at 15 µM; C. neoformans lysis, adenylate kinase release luminescence, 4 h; normalised: neutral wells 0, clomiphene wells 100; 360,000 compounds, 0.2% hits;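 active means mean lysis activity across replicates of at least 80%, whatever share of replicates individually reach that level; inactive means mean lysis activity below 80%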
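Test system: log-phase Cryptococcus neoformans yeast cells; Quantity: yeast cell density of 5 × 10^6 cells/mL; Buffer or medium: YPD; Doses: single compound concentration per well; Timing: 4 h at 37 °C static, read 1 h later; Measured by: AK luminescence; Read-out basis: lysis from increased AK signal; Control set: Clomiphene as positive control.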
dFosB act-2: activators of mouse delta FosB DNA binding, confirmation, biochemical, fluorescence polarization, TAMRA-CDK5 oligo, cherry-picked samples. shares compounds with dFosB act-1. purified delta FosB; normalised: neutral wells 0, positive control 100. activation, % at 24.9 µM. 2,400 tested, under 10 active;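 active means highest replicate activation at or above 34% and every replicate reaching that threshold; inconclusive means meets only one of the two criteria; inactive means meets neither criterion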;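 further: higher polarization means more probe DNA bound by delta FosB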
A number is an active result. Sampled rows, rich in hits. Any-hit rate of the full collection: about 2.9%.

What do the screens show for `COc1cccc(-c2ccc([C@@H]3[C@H](CO)N4CCCCN(C(=O)Cc5ccncc5)C[C@@H]34)cc2)c1`?
GSIS activator: inactive; PAX8 inh HTS: inactive; Cneo AK release: inactive

How did CN1/C(=C\C=Nc2ccccc2)C(C)(C)c2ccccc21 do in these assays?
Env fusion inh: 64.3; dFosB act-1: 25.9; CDK5 p35 inh: inactive; Cneo AK release: inactive; dFosB act-2: inactive

What do the screens show for `CCCCCn1c(=O)c(C(=O)Nc2ccccc2S(N)(=O)=O)c(O)c2ccccc21`?
GSIS activator: inactive; Env fusion inh: inactive; dFosB act-1: 62.5; CDK5 p35 inh: inactive; PAX8 inh HTS: 83.1; dFosB act-2: inconclusive

How did Cc1cc(NC(=O)COC(=O)c2c(C)nn(Cc3ccccc3)c2C)no1 do in these assays?
dFosB act-1: inactive; CDK5 p35 inh: inactive; Cneo AK release: inactive

How did CCCCn1c(=O)c(C(=O)Nc2ccccc2S(N)(=O)=O)c(O)c2ccccc21 do in these assays?
Env fusion inh: inactive; dFosB act-1: inactive; CDK5 p35 inh: inactive; Cneo AK release: inactive

What do the screens show for `CCOC(=O)[C@@H]1[C@@H]2NC(=S)N(C)[C@@]1(C)Oc1ccccc12`?
Env fusion inh: inactive; PAX8 inh HTS: inactive; Cneo AK release: inactive

Results for C[N+]1=C(/C=C/Nc2ccccc2)C(C)(C)c2ccccc21 ?
GSIS activator: inactive; Env fusion inh: inactive; dFosB act-1: 23.0; CDK5 p35 inh: inactive; PAX8 inh HTS: inactive; dFosB act-2: inconclusive

Results for O=C(/C=C/c1c[nH]c2ccccc12)c1c(O)n(CCc2ccccc2)c(=O)[nH]c1=O ?
Env fusion inh: inactive; dFosB act-1: 22.2; CDK5 p35 inh: inactive; PAX8 inh HTS: inactive; Cneo AK release: inactive; dFosB act-2: inconclusive

How did Cc1cc(NC(=O)COC(=O)c2c(C)nn(Cc3ccccc3Cl)c2Cl)no1 do in these assays?
GSIS activator: inactive; dFosB act-1: 46.2; CDK5 p35 inh: inactive; dFosB act-2: inactive

What do the screens show for `N#Cc1cccc(-c2ccc([C@@H]3[C@H]4CN(C(=O)Cc5ccccc5)CCCCN4[C@H]3CO)cc2)c1`?
GSIS activator: inactive; PAX8 inh HTS: inactive; Cneo AK release: inactive

Results for NC(N)=Nc1ccc2[nH]c3c(c2c1)C[C@@]1(O)[C@H]2Cc4ccc(O)c5c4[C@@]1(CCN2CC1CC1)C3O5 (stereo partly drawn) ?
GSIS activator: inactive; dFosB act-1: 45.2; CDK5 p35 inh: inactive; Cneo AK release: inactive; dFosB act-2: inactive

Results for O=C(Cc1ccccn1)N1CCCCN2[C@H](CO)[C@@H](c3ccc(C#Cc4ccccc4)cc3)[C@@H]2C1 ?
GSIS activator: inactive; PAX8 inh HTS: inactive; Cneo AK release: inactive

Screens from PubChem.
